Compound activity deposited in PubChem BioAssay by Broad Institute.
In the library only some 2% were active in any assay of this set; here they are far more common.
CAL PDZ FP-1 = CAL PDZ peptide-binding inhibitors, primary screen, biochemical, fluorescence polarization, Cer-tagged CAL PDZ, HTS; Golgi-associated PDZ and coiled-coil motif-containing protein (Homo sapiens), Q9HD26; purified CAL PDZ, TMR-peptide fluorescence polarization, 1 h; inhibition, % at 20 µM; actives 0.02% (n = 330,000); AID 504414, 2011;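 active means highest replicate inhibition of at least 40%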;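 further: plate controls were DMSO neutral control wells for no effect and unlabeled competitor peptide control wells for full effect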
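material = purified tagged CAL PDZ domain construct (CerCALP) | buffer or medium = sodium phosphate/NaCl buffer pH 7.4 with TCEP, IgG, Thesit | reagent = TMR-labelled reporter peptide T*-PRC34 bound in PDZ groove | incubation = 1 h room-temperature incubation prior to read | measured by = fluorescence polarization (mP) | evaluation = percent inhibition from loss of millipolarization | control set = unlabelled peptide and DMSO controls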
CAL PDZ FP-2 = untagged CAL PDZ binding inhibitors, primary screen, biochemical, fluorescence polarization, HTS; Golgi-associated PDZ and coiled-coil motif-containing protein (Homo sapiens), Q9HD26; purified CAL PDZ, TMR-peptide fluorescence polarization, 1 h; inhibition, % at 24.9 µM; actives 0.92% (n = 300,000);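 active means mean inhibition of at least 30% with at least half of replicates also reaching 30%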;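 further: 0% = DMSO neutral control and 100% = excess unlabeled competitor peptide PRC23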
CDK5 p35 inh = inhibitors of human CDK5/p35 kinase, primary screen, biochemical, single concentration; Cyclin-dependent kinase 5 (Homo sapiens) + Cyclin-dependent kinase 5 activator 1 (Homo …; Recombinant CDK5/p35, ADP-Glo luminescence, 60 min; inhibition, % at 10 µM; actives 0.01% (n = 330,000);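 active means highest replicate inhibition of at least 50% and at least 75% of replicates reaching 50%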;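 further: plate controls were DMSO neutral control for no effect and GW8510 at 10 µM for full effect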
dFosB activator = activators of delta FosB homodimer, primary screen, biochemical, fluorescence polarization, TAMRA-CDK5 oligo, single point | Protein FosB (Mus musculus), P13346 | purified delta FosB; percent of positive-control signal above neutral wells | activation, % at 25 µM | actives 0.99% (n = 340,000) | AID 493131, 2011;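 active means mean activation above about 17%, with every replicate also reaching it, limit read from the data, passing the limit was not always enough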
Target sequence (P13346 whole entry, looked up): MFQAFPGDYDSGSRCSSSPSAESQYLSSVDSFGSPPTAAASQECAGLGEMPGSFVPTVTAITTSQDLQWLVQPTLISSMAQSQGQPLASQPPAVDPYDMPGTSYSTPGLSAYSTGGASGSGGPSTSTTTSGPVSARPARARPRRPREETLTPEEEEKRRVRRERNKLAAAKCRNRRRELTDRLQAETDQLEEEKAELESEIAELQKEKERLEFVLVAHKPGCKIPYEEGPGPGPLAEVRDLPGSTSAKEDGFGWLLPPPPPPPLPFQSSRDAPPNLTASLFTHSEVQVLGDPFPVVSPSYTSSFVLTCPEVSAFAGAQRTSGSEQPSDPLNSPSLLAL
Statin myotox sup = suppressors of statin myotoxicity in C2C12 myotubes, primary screen, cell-based, single point, plate reader | C2C12 myotubes + simvastatin, ATP luminescence, 48 h; scaled: DMSO 0, geranylgeraniol control 100 | rescue of ATP level, % at 7.49 µM | actives 0.78% (n = 330,000);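 active means mean ATP rescue above about 67%, or every replicate alone reaching that limit, limit read from the data, passing the limit was not always enough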;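 further: myotubes were challenged with 10 µM simvastatin during compound exposure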
S100A4 inh HTS = inhibitors of S100A4-myosin IIA peptide binding, primary screen, biochemical, fluorescence polarization, TAMRA-MyoIIA peptide; Protein S100-A4 (Homo sapiens), P26447; inhibition, % at 10.7 µM; actives 0.14% (n = 360,000);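 active means mean inhibition of at least 70% across replicates, with every replicate also reaching that level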
Target sequence (P26447 whole entry, looked up): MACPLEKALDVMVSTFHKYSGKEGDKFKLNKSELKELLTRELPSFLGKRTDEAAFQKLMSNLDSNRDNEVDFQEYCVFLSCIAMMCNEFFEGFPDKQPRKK
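Material: S100A4 monomer (human). Medium: Calcium-containing HEPES buffer, pH 7.2. Probe or stimulus: labelled myosin peptide probe, 5 nM. Compound dosing: one concentration per compound. Timing: polarization read 5 min after assay mix addition, stable 5–60 min. Benchmarks: DMSO as neutral control, TFP as positive control.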
* = called active by the depositor.

COc1ccccc1/C=N/NC(=O)CSc1ccc2ccccc2n1 was read as CAL PDZ FP-1 -3, CAL PDZ FP-2 -1, CDK5 p35 inh 0, dFosB activator -9, Statin myotox sup -4 and S100A4 inh HTS 0.
CCn1cc(CN2CCC(n3nccc3NC(=O)c3ccccc3OC)CC2)cn1 was read as CAL PDZ FP-1 -1, CAL PDZ FP-2 0, CDK5 p35 inh 0, dFosB activator -1, Statin myotox sup -1 and S100A4 inh HTS 1.
`CC(C)(C)N(C(=O)Cn1nnc(-c2ccc(F)cc2)n1)C(C(=O)NC1CCCC1)c1ccncc1` (stereo unspecified) gave CAL PDZ FP-1 -1, CAL PDZ FP-2 36*, CDK5 p35 inh -3, dFosB activator -6 and Statin myotox sup -3.
For Cc1cc(C)cc(NC2=CC(=O)CC(c3ccco3)C2)c1 (stereo unspecified) the results were CAL PDZ FP-1 -1, CDK5 p35 inh -1 and dFosB activator 2.
Screening Cc1cc(N)c(NC2=CC(=O)CC(C)(C)C2)cc1C returned CAL PDZ FP-1 0, CAL PDZ FP-2 0, CDK5 p35 inh 1, dFosB activator -5 and Statin myotox sup 138*.
Cc1ccc(NC(=O)c2nc[nH]c2C(=O)NCCN(CCNC(=O)c2[nH]cnc2C(=O)Nc2ccc(C)cc2)CCNC(=O)c2[nH]cnc2C(=O)Nc2ccc(C)cc2)cc1 was read as CAL PDZ FP-1 0, CAL PDZ FP-2 -3, CDK5 p35 inh 2, dFosB activator 48*, Statin myotox sup -78 and S100A4 inh HTS 3.
O=C(Nc1ccccc1)C1CC2CCC1C2 (stereo unspecified) was read as CAL PDZ FP-1 0, CDK5 p35 inh 0, dFosB activator -1, Statin myotox sup 2 and S100A4 inh HTS 0.
For COc1ccc(CN(CCCn2cnc3c(OC)ncnc32)CCCn2cnc3c(OC)ncnc32)cc1 the results were Statin myotox sup 1 and S100A4 inh HTS 2.
`C[C@@H]1CN([C@H](C)CO)C(=O)Cc2cc(NC(=O)c3ccncc3)ccc2O[C@@H]1CN(C)Cc1ccc(Cl)c(Cl)c1` gave Statin myotox sup 70* and S100A4 inh HTS -1.
`C[C@H]1CN([C@@H](C)CO)C(=O)c2cc(-c3cccc(C#N)c3)cnc2O[C@@H]1CN(C)Cc1cccnc1` gave Statin myotox sup -13 and S100A4 inh HTS 128*.
For Cn1cnc(CCNC(=O)C[C@@H]2CC[C@H]3[C@@H](COC[C@@H](O)CN3C(=O)C3CC3)O2)c1 the results were Statin myotox sup 1 and S100A4 inh HTS 81*.
CC(=O)Nc1ccc(S(=O)(=O)NCCC(=O)Nc2cc(C)ccn2)cc1 was read as CAL PDZ FP-1 -1, CAL PDZ FP-2 30*, CDK5 p35 inh 1, dFosB activator -1 and S100A4 inh HTS -2.
O=C(O)c1nn(-c2ccccc2)nc1-c1nn(-c2ccccc2)nc1C(=O)O was read as CAL PDZ FP-1 -1, CAL PDZ FP-2 0, CDK5 p35 inh -2, dFosB activator -7 and Statin myotox sup 136*.
For N=c1c(C(=O)NCc2ccccc2)cc2c(=O)n3ccccc3nc2n1Cc1ccco1 the results were CAL PDZ FP-1 -4, CAL PDZ FP-2 0, CDK5 p35 inh -1, dFosB activator -13 and S100A4 inh HTS -2.
Screening Cc1nnc2n(C)c(=O)c3c4c(sc3n12)COC(C)(C)C4 returned CAL PDZ FP-1 -3, CAL PDZ FP-2 -7, CDK5 p35 inh 0, dFosB activator -3 and S100A4 inh HTS -3.
For O=C(Cn1nnc(-c2ccc(F)cc2)n1)N1CCCCC1 the results were CAL PDZ FP-1 -1, CAL PDZ FP-2 1, CDK5 p35 inh -1, dFosB activator -4, Statin myotox sup -3 and S100A4 inh HTS -3.
For O=C(c1ccc2snnc2c1)N1CCN(c2ccccn2)CC1 the results were CAL PDZ FP-1 0, CAL PDZ FP-2 -4, CDK5 p35 inh -1, dFosB activator -8 and Statin myotox sup 1.
CCOC(=O)N1CCN(C2CC(=O)N(c3ccc(Oc4ccccc4)cc3)C2=O)CC1 (stereo unspecified) was read as CAL PDZ FP-2 -2, CDK5 p35 inh 1, dFosB activator -10 and Statin myotox sup 126*.
For O=[N+]([O-])c1cc2c(cc1/C=N\NS(=O)(=O)c1ccccc1)OCO2 the results were CAL PDZ FP-1 0, CAL PDZ FP-2 -2, CDK5 p35 inh -2, dFosB activator 3 and Statin myotox sup -15.
For Cc1cc(C(=O)OCC(=O)Nc2cc(C(F)(F)F)ccc2N2CCOCC2)c(C)o1 the results were CAL PDZ FP-1 -3, CAL PDZ FP-2 -5, CDK5 p35 inh 0, dFosB activator -13 and Statin myotox sup 94*.
Screening Cc1cc(C(=O)OCC(=O)Nc2c(Cl)cccc2Cl)c(C)o1 returned CAL PDZ FP-1 0, CAL PDZ FP-2 -3, CDK5 p35 inh 2, dFosB activator 22*, Statin myotox sup 2 and S100A4 inh HTS 0.
For COc1ccc(CN2C[C@H](O)COC[C@@H]3O[C@@H](CC(=O)N(C)C)CC[C@H]32)cc1 the results were Statin myotox sup 10 and S100A4 inh HTS 94*.
For N#Cc1c(/N=C/c2cc(Br)cs2)sc2c1CCC2 the results were CAL PDZ FP-1 -1, CAL PDZ FP-2 3, CDK5 p35 inh 1, dFosB activator 1 and Statin myotox sup 68*.
COc1ccc(-c2ccc3c(c2)O[C@H](CN(C)Cc2cccnc2)[C@@H](C)CN([C@H](C)CO)S3(=O)=O)cc1 was read as Statin myotox sup -33 and S100A4 inh HTS 108*.
For Cc1ccc(CCNC(=O)CCn2c(=O)c3cccn3c3ccc(F)cc32)cc1 the results were CAL PDZ FP-1 -1, CAL PDZ FP-2 39*, CDK5 p35 inh 0, dFosB activator 8, Statin myotox sup -2 and S100A4 inh HTS 2.
`COc1ccc(NC(=O)c2cccc(N3C(=O)C4C5C=CC(C5)C4C3=O)c2)c(OC)c1` (stereo unspecified) gave CAL PDZ FP-1 0, CAL PDZ FP-2 -5, CDK5 p35 inh -2, dFosB activator -9, Statin myotox sup -17 and S100A4 inh HTS 1.
CC(=O)c1cc2c(cc1NC(=O)CCn1cnnn1)OCO2 was read as CAL PDZ FP-1 0, CDK5 p35 inh 2, dFosB activator 0, Statin myotox sup 13 and S100A4 inh HTS 4.
`CCCCOc1ccc(NC(=O)Nc2nnc(C)s2)cc1` gave CAL PDZ FP-1 0, CAL PDZ FP-2 60*, CDK5 p35 inh 0, dFosB activator 0, Statin myotox sup 37 and S100A4 inh HTS -17.
